SKKanGAS inh = S. pyogenes SKKanGAS growth inhibitors in kanamycin, primary screen, streptokinase expression inhibitor project, SKKanGAS strain, BacTiter-Glo luminescence; 6 h; inhibition, % at 7.5 µM; 1.3% of 300,000 active;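 active means mean replicate score, as percent of positive control median, at least 50; inconclusive means mean below 50 but one replicate at or above 50; inactive means mean and every replicate below 50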;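 further: strain carries kanamycin resistance gene driven by streptokinase promoter and grows in 40 µg/ml kanamycin; loss of luminescence reflects streptokinase promoter inhibition or plain growth inhibition; 0% = median of DMSO wells and 100% = positive control at its reference dose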
Beta cell apopt = inhibitors of cytokine-induced beta cell apoptosis, primary screen, luminescence | INS-1E cytokine-induced death, ATP luminescence, 48 h; percent of positive-control rescue, neutral wells zero | protection from apoptosis, % (no concentration beside the values) | 0.8% of 300,000 active;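 active means Every replicate reaches about 75%, or at least half do and their mean reaches it too, limit read from the data; inconclusive means At least half of replicates reach the limit but their mean does not; inactive means Under half of replicates reach the limit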;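 further: 0% = cytokine-treated negative control wells and 100% = positive control rescue; higher means more ATP so stronger rescue from cytokine killing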
CHOP UPR activ = activators of apoptotic CHOP UPR arm, primary screen, cell-based, CHO-CHOP luciferase reporter, luminescence, uHTS. UPR activation; percent of tunicamycin response over DMSO baseline. activation, % at 10 µM. 0.34% of 330,000 active. AID 449763, 2010;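 active means at 10 µM dose, activation of 40% or more, normalized to positive control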;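 further: 100% = tunicamycin at 10 µg/mL and 0% = DMSO alone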
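Test system: CHO CHOP reporter cells. Input: 500 CHO-CHOP cells per well. Medium: F12 with 10% FBS. Technique: luciferase luminescence. Measure: percent activation relative to tunicamycin control. Dosing: 10 µM compound, 0.5% DMSO. Timing: 16-18 h cell attachment, then 6 h compound exposure, 37 °C.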
XBP1 UPR activ = activators of adaptive XBP1 UPR arm, primary screen, cell-based, CHO-XBP1 luciferase reporter, luminescence, uHTS | 0.33% of 330,000 active | IRE1-XBP1 UPR activation; percent of tunicamycin response, DMSO as zero | activation, % at 20 µM;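 active means versus positive control, 20 µM dose yields 30% or more activation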;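 further: 100% = tunicamycin at 10 µg/mL and 0% = DMSO only wells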
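assay system = CHO-XBP1 luciferase reporter cells | amount = 1000 cells/well | buffer or medium = F12 plus 10% FBS | compound dosing = single point, 20 µM final compound, 1% DMSO | incubation = 16-18 h cell attachment at 37 °C, then 6 h compound exposure | detection = Steady-Glo luminescence read | controls = tunicamycin 10 µg/mL and vehicle-only wells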
CSC inhib = cancer stem cell viability inhibitors, primary screen, luminescence; cancer stem cell-like cells viability; inhibition, % at 7.5 µM; 1.1% of 300,000 active; AID 2717, 2010; in the data active means inhibition above about 75%; inconclusive means no clear call, values can overlap the other calls; tested in HMLE shEcad cells
Mdm2-MdmX inh = inhibitors of human Mdm2-MdmX association, primary screen, cell-based, luminescence, split luciferase, SaOS-2, uHTS. Protein Mdm4 (Homo sapiens) + E3 ubiquitin-protein ligase Mdm2 (Homo sapiens), …. SaOS-2 split-luciferase Mdm2/MdmX complementation. inhibition, % at 8 µM. 3% of 330,000 active. AID 485346, 2010;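 active means inhibition of at least 50% at 8 µM in the primary screen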
Target sequence (O15151 whole entry, looked up): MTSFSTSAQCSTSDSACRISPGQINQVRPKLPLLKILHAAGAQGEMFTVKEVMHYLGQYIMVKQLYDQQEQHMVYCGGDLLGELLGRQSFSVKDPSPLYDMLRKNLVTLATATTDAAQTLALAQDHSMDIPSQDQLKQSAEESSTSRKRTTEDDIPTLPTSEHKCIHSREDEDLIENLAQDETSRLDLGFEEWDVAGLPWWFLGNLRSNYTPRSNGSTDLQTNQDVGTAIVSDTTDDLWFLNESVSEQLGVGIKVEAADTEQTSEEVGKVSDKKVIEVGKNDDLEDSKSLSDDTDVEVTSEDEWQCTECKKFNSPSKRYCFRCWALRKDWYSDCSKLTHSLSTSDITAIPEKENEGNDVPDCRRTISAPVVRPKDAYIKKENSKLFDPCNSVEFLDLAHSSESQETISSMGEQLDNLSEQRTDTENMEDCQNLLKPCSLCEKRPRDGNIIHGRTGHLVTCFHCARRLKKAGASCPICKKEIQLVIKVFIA
Target sequence (Q00987 whole entry, looked up): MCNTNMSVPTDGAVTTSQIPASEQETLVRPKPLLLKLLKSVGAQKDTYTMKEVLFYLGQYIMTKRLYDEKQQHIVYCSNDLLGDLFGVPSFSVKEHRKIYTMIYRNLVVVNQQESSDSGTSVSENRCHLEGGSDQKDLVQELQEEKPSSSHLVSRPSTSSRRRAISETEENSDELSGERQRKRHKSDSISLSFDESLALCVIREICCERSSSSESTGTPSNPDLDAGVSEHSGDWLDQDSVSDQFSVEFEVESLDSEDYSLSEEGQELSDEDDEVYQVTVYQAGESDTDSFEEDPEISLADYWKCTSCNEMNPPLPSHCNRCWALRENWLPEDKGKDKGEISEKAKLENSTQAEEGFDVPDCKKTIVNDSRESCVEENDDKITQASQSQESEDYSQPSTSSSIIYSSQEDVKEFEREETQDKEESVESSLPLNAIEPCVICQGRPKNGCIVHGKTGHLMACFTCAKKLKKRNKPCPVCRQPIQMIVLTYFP
CHOP UPR conf = activators of apoptotic CHOP UPR arm, confirmation, cell-based, CHO-CHOP luciferase reporter, single concentration | shares compounds with CHOP UPR activ | activation, % at 10 µM | AID 463112, 2010 | 64% of 1,000 active | CHO-CHOP cells, CHOP-luciferase reporter luminescence; percent of tunicamycin response, DMSO as zero; in the data active means activation above about 33%;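 further: 0% = DMSO wells and 100% = tunicamycin 10 µg/mL wells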
XBP1 UPR conf = IRE1-XBP1 UPR arm activators, confirmation, cell-based, CHO-XBP1 luciferase reporter, luminescence, single concentration; shares compounds with XBP1 UPR activ; activation, % at 20 µM; 63% of 1,000 active;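 active means reporter signal at least 30% of the positive control's activation in two or more of four replicate wells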;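 further: plate controls were DMSO negative control for no effect and tunicamycin 10 µg/mL positive control for full effect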
Mdm2 MdmX conf = Mdm2-MdmX complex disruptors, retested hits, confirmation, luminescence, single concentration. shares compounds with Mdm2-MdmX inh. Mdm2-MdmX binding, luminescent assay. inhibition, % at 8 µM. 55% of 10,000 active. AID 489028, 2010; in the data active means inhibition above about 40%
Full FLuc ctr = full-length luciferase signal inhibition, confirmation, counter-screen for Mdm2/MdmX interaction inhibitor project, cell-based, single concentration, SaOS-2; inhibition, % at 8 µM; SaOS-2 full-length luciferase counterscreen, luminescence; shares compounds with Mdm2-MdmX inh; 77% of 6,200 active;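 active means mean inhibition at 8 µM reaching about 37%, which flags the compound as non-specific, limit read from the data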;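 further: p53-null SaOS-2 cells with luciferase driven by a doxycycline-inducible promoter; compound on cells about two nights before reading with doxycycline added after day one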
* hit, by the source's call. The list is not random: actives were taken first. Their share in the collection is about 4.8%.

C=C(C(=O)c1ccccc1)C(C(=C)C(=O)c1ccccc1)c1ccc(OC)cc1 was read as SKKanGAS inh 5, Beta cell apopt 111*, CHOP UPR activ 62*, XBP1 UPR activ 0, CSC inhib 59, Mdm2-MdmX inh 98*, CHOP UPR conf 65*, Mdm2 MdmX conf 99* and Full FLuc ctr 50*.
`C/C=C(\C)C(=O)O[C@H](c1cc2ccc(=O)oc2cc1OC)[C@@H](O)C(C)(C)O` gave Beta cell apopt 3, CHOP UPR activ -2, XBP1 UPR activ -5, CSC inhib -7 and Mdm2-MdmX inh 20.
Cc1nc2scc(-c3ccccc3)c2c(=O)n1N=C1C=CC(=O)C=C1 was read as SKKanGAS inh 9, CHOP UPR activ 90*, XBP1 UPR activ -7, Mdm2-MdmX inh 70*, CHOP UPR conf 13, Mdm2 MdmX conf 42* and Full FLuc ctr 13.
For Cc1ccc(CS(=O)(=O)c2ncc(Cl)c(C(=O)Nc3ccc(OC(F)F)cc3)n2)cc1 the results were SKKanGAS inh 54*, Beta cell apopt 41, CHOP UPR activ 166*, XBP1 UPR activ -9, CSC inhib 105*, Mdm2-MdmX inh 91*, CHOP UPR conf 34*, Mdm2 MdmX conf 86* and Full FLuc ctr 54*.
For COc1cc(/C=N/NC(=O)Cc2ccc(Br)cc2)cc(OC)c1O the results were SKKanGAS inh 3, Beta cell apopt -4, CHOP UPR activ 2, XBP1 UPR activ 1, CSC inhib -38 and Mdm2-MdmX inh -11.
`O=C(NCC1CCCO1)c1cccc(S(=O)(=O)Nc2ccc(SC(F)F)cc2)c1` (stereo not drawn) gave Beta cell apopt -5, CHOP UPR activ 1, XBP1 UPR activ -1 and Mdm2-MdmX inh -16.
Screening COc1ccc(C(=O)CCC(=O)NC2=NCCS2)cc1 returned SKKanGAS inh -7, Beta cell apopt -10, CHOP UPR activ 1, XBP1 UPR activ 0, CSC inhib 15 and Mdm2-MdmX inh -3.
`Cc1cc(C(=O)CCl)c(C)n1CCc1ccccc1` gave SKKanGAS inh -2, Beta cell apopt 12, CHOP UPR activ 196*, XBP1 UPR activ 6, CSC inhib 24, Mdm2-MdmX inh 74*, CHOP UPR conf 204*, Mdm2 MdmX conf 43* and Full FLuc ctr 71*.
`CCOc1ccc(NC(=O)CN(C)Cc2ccc3c(c2)OCO3)cc1S(=O)(=O)N1CCCC1` gave Beta cell apopt -2, CHOP UPR activ 1, XBP1 UPR activ 0 and Mdm2-MdmX inh 19.
`COc1ccc(CNS(=O)(=O)c2csc(C(N)=O)c2)cc1OC` gave SKKanGAS inh -10, Beta cell apopt 0, CHOP UPR activ 1, XBP1 UPR activ 1, CSC inhib 2 and Mdm2-MdmX inh -12.
`CC1(C)C(=O)Nc2ccccc2N1C(=O)Cn1ncc(Cl)c(Cl)c1=O` gave SKKanGAS inh -5, Beta cell apopt -21, CHOP UPR activ 50*, XBP1 UPR activ 2, CSC inhib inconclusive, Mdm2-MdmX inh 100*, CHOP UPR conf 4, Mdm2 MdmX conf 91* and Full FLuc ctr 40*.
CCCOc1ccc(C(=O)Nc2ccc3c(c2)OCO3)cc1 was read as SKKanGAS inh -2, Beta cell apopt 5, CHOP UPR activ 4, XBP1 UPR activ -2, CSC inhib 58 and Mdm2-MdmX inh -108.
Cc1ccc(C(=O)Cn2c(C(=O)/C=C/c3ccccc3)nc3ccccc32)cc1 was read as SKKanGAS inh -2, Beta cell apopt 41, CHOP UPR activ 249*, XBP1 UPR activ 32*, CSC inhib 41, Mdm2-MdmX inh 56*, CHOP UPR conf 325*, XBP1 UPR conf 46*, Mdm2 MdmX conf 55* and Full FLuc ctr 53*.
Screening CCC(C)Nc1nc(-c2ccccn2)nc2ccccc12 (stereo not drawn) returned SKKanGAS inh 89*, Beta cell apopt 90*, CHOP UPR activ 47*, XBP1 UPR activ 11, CSC inhib 29, Mdm2-MdmX inh 82*, CHOP UPR conf 21, Mdm2 MdmX conf 58* and Full FLuc ctr 29.
`Cc1nnc(NC(=O)C2CCN(S(=O)(=O)c3ccc(F)c(F)c3)CC2)o1` gave Beta cell apopt -3, CHOP UPR activ -1, XBP1 UPR activ 0, CSC inhib -5 and Mdm2-MdmX inh 16.
COc1ccc(-c2cc(=O)oc3c(C)c(OC(=O)c4cccs4)ccc23)cc1 was read as Beta cell apopt 9, CHOP UPR activ 66*, XBP1 UPR activ 80*, CSC inhib 13, Mdm2-MdmX inh 85*, CHOP UPR conf 89*, XBP1 UPR conf 114*, Mdm2 MdmX conf 47* and Full FLuc ctr 33.
For COc1ccc2c(C(=O)CCl)c[nH]c2c1 the results were SKKanGAS inh 2, Beta cell apopt -35, CHOP UPR activ 238*, XBP1 UPR activ -5, CSC inhib -3, Mdm2-MdmX inh 57*, CHOP UPR conf 205*, Mdm2 MdmX conf 53* and Full FLuc ctr 24.
`CNc1nnc(SCC(=O)N2c3ccccc3NC(=O)CC2C)s1` (stereo not drawn) gave Beta cell apopt 0, CHOP UPR activ 0, XBP1 UPR activ -3, CSC inhib -11 and Mdm2-MdmX inh 5.
`CCOC(=O)C1(Cc2ccc(OC)cc2)CCN(C(=O)c2cc(C)nn2C)CC1` gave SKKanGAS inh -13, Beta cell apopt 1, CHOP UPR activ 1, XBP1 UPR activ -2, CSC inhib 9 and Mdm2-MdmX inh 15.

Assay outcomes (PubChem BioAssay)
